The values below come from ChEMBL document CHEMBL3085702, “Synthesis and biological evaluation of 3-(trimethoxyphenyl)-2(3H)-thiazole thiones as combretastatin analogs” (Eur J Med Chem, 2013).

Test [1] concerns MCF7. Put plainly: Cytotoxicity against human MCF7 cells after 48 hrs by MTT assay. Type of test: functional, cell-based. The settings on record: MCF7, 48 h. An outline of the steps:
(§1)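 Log-phase cells harvested by trypsinization, seeded 24 h, then exposed to a range of compound concentrations for 48 h; etoposide positive and DMSO negative controls, final DMSO below 2%. Cells kept at 37 °C, 5% CO2, humidified. MTT formazan absorbance read; % inhibition = (Abs control − Abs treated)/Abs control × 100; IC50 from concentration–response curves by regression.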
For orientation: Tetrazolium dyes change colour on reduction, which living cells bring about.

Test [2] has as its system T47D. Put plainly: Cytotoxicity against human T47D cells after 48 hrs by MTT assay. It counts as functional, cell-based. The method, boiled down: as §1
Another test deals with MDA-MB-231. Put plainly: Cytotoxicity against human MDA-MB-231 cells after 48 hrs by MTT assay. Type of test: functional, cell-based. The note with it: MDA-MB-231, 48 h. The method, boiled down:
as §1

Test [3] deals with MCF7. Put plainly: Induction of apoptosis in human MCF7 cells assessed as viable cells at IC50 using annexin V-PE/7-AAD double staining by flow cytometry (reference value: 95%). It counts as functional. A general note: A flow cytometer gives signals particle by particle.
Test [4] concerns T47D. Put plainly: Induction of apoptosis in human T47D cells at IC50 after 24 hrs by acridine orange/ethidium bromide staining test. It counts as functional, cell-based.
For test [5], the system named is MCF7. Put plainly: Induction of apoptosis in human MCF7 cells assessed as necrotic cells at IC50 using annexin V-PE/7-AAD double staining by flow cytometry (reference value: 0%). It counts as functional.
The test system of test [6] is MRC5. Put plainly: Cytotoxicity against human MRC5 cells after 48 hrs by MTT assay. It counts as cell-based. The note with it: MRC5, 48 h. An outline of the steps: as §1
Test [7] has as its system MCF7. Put plainly: Induction of apoptosis in human MCF7 cells assessed as late apoptotic cells at IC50 using annexin V-PE/7-AAD double staining by flow cytometry (reference value: 0.12%). It counts as functional.
The test system of test [8] is MCF7. Put plainly: Induction of apoptosis in human MCF7 cells at IC50 after 24 hrs by acridine orange/ethidium bromide staining test. Type of test: functional, cell-based.
Test [9] concerns MCF7. Put plainly: Induction of apoptosis in human MCF7 cells assessed as early apoptotic cells at IC50 using annexin V-PE/7-AAD double staining by flow cytometry (reference value: 4.88%). Type of test: functional.
The species entered for a further test is Ovis aries. Put plainly: Inhibition of sheep brain tubulin polymerization assessed as reduction of microtubule assembly.
Test [10] has as its system MRC5. Put plainly: Selectivity index, ratio of IC50 for human MRC5 cells to IC50 for human MDA-MB-231 cells. Type of test: functional. An outline of the steps: (§2)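 Ratio of IC50 in non-tumoral MRC-5 cells to IC50 in the cancer line, both from the 48 h MTT assay.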
For test [11], the system named is MRC5. Put plainly: Selectivity index, ratio of IC50 for human MRC5 cells to IC50 for human T47D cells. It counts as functional. An outline of the steps: as §2
Test [12] in a line: Inhibition of sheep brain tubulin polymerization assessed as reduction of microtubule assembly after 30 mins by UV-visible spectrophotometry.
Test [13] concerns MCF7. Put plainly: Selectivity index, ratio of IC50 for human MRC5 cells to IC50 for human MCF7 cells. It counts as functional. An outline of the steps:
as §2

In brackets after ≈: the same amount, converted by molar mass. Activity calls are given as the source filed them. The rule behind the calls is not given here.

By IC50 is commonly meant the midpoint of a concentration-inhibition curve. Low readings indicate inhibition by little substance, high ones a need for much substance. In the case of `COc1ccc(-n2c(-c3ccccc3)csc2=S)cc1`, the IC50 in the test on MCF7 [1] stood at 88.5 µg/mL (≈ 296 µM); in the test on T47D [2], 23.2 µg/mL (≈ 77.5 µM); with MDA-MB-231, 36.8 µg/mL (≈ 123 µM).

As to `COc1cc(N2C(=S)SCC2(O)c2ccc(Cl)cc2Cl)cc(OC)c1OC` (racemic), the Activity in the test on MCF7 [3] is 48.32%; in the test on MCF7 [5], 0%; in the test on MCF7 [7], 0.02%; in the test with MCF7 [9], 51.67%. Besides, the result with T47D [4] and with MCF7 [8] was Active. The IC50 came to 9.6 µg/mL (≈ 21.5 µM) with MCF7 [1], 47.3 µg/mL (≈ 106 µM) in the test on MRC5 [6], 16.9 µg/mL (≈ 37.9 µM) with T47D [2] and 14.5 µg/mL (≈ 32.5 µM) in the test on MDA-MB-231.

As for `COc1cc(N2C(=S)SCC2(O)c2ccc(Br)cc2)cc(OC)c1OC` (racemic), the concentration for half-maximal inhibition (IC50) came out at 16.5 µg/mL (≈ 36.2 µM) in the test with MCF7 [1], 16.3 µg/mL (≈ 35.7 µM) in the test with T47D [2] and 15.1 µg/mL (≈ 33.1 µM) with MDA-MB-231.

In the case of `COc1cc(-n2c(-c3ccc(O)c(O)c3)csc2=S)cc(OC)c1OC`, the results for the IC50 in the test on MCF7 [1], with T47D [2] and with MDA-MB-231 were more than 100 µg/mL, 24.9 µg/mL (≈ 63.6 µM) and 29.8 µg/mL (≈ 76.1 µM), respectively.

On to `COc1ccc(C(=O)CSC(=S)Nc2cc(OC)c(OC)c(OC)c2)cc1`, for which the IC50 amounted to 18.6 µg/mL (≈ 45.6 µM) with MCF7 [1], 29.9 µg/mL (≈ 73.4 µM) in the test with T47D [2] and 16.4 µg/mL (≈ 40.2 µM) with MDA-MB-231.

Regarding `COc1cc([C@@H]2c3cc4c(cc3[C@@H](O[C@@H]3O[C@@H]5CO[C@@H](C)O[C@H]5[C@H](O)[C@H]3O)[C@H]3COC(=O)[C@H]23)OCO4)cc(OC)c1O` [ETOPOSIDE], the Activity with MCF7 [3] turned out to be 83.39%; with MCF7 [5], 0%; in the test with MCF7 [7], 0.01%; in the test with MCF7 [9], 16.6%. The IC50 in the test with MCF7 [1] turned out to be 9.4 µg/mL (≈ 16 µM); with T47D [2], 8.2 µg/mL (≈ 13.9 µM); in the test on MDA-MB-231 it was 7.2 µg/mL (≈ 12.2 µM).

As to `COc1cc(-n2c(-c3ccc(Br)cc3)csc2=S)cc(OC)c1OC`, the half-maximal inhibitory concentration (IC50) in the test with MCF7 [1] is more than 100 µg/mL; with T47D [2] it was more than 100 µg/mL; in the test on MDA-MB-231, 58 µg/mL (≈ 132 µM).

`COc1cc(-n2c(-c3ccc(Cl)cc3Cl)csc2=S)cc(OC)c1OC`: the IC50 was determined as 23.6 µg/mL (≈ 55.1 µM) in the test with MCF7 [1], 43.4 µg/mL (≈ 101 µM) in the test on T47D [2] and 49 µg/mL (≈ 114 µM) in the test with MDA-MB-231.

With `COc1cc(-n2c(-c3ccc(-c4ccccc4)cc3)csc2=S)cc(OC)c1OC`, the IC50 in the test on MCF7 [1] is 45.3 µg/mL (≈ 104 µM); in the test on T47D [2] it was more than 100 µg/mL; with MDA-MB-231 it was more than 100 µg/mL.

With `COc1cc(-n2c(-c3ccc(F)cc3)csc2=S)cc(OC)c1OC`, the half-maximal inhibitory concentration (IC50) turned out to be 38.5 µg/mL (≈ 102 µM) with MCF7 [1], 38.9 µg/mL (≈ 103 µM) in the test on T47D [2] and 19.5 µg/mL (≈ 51.7 µM) in the test on MDA-MB-231.

As for `COc1ccc(-n2c(-c3ccccc3)csc2=S)cc1OC`, the values for the half-inhibitory concentration (IC50) with MCF7 [1], with T47D [2] and with MDA-MB-231 were 17.6 µg/mL (≈ 53.4 µM), 33.1 µg/mL (≈ 100 µM) and 19.1 µg/mL (≈ 58 µM), respectively.

By pIC50 is commonly meant the negative decadic logarithm of the IC50, by convention in mol/L. Take `COc1cc(-n2c(-c3ccc(C)cc3)csc2=S)cc(OC)c1OC`: the Activity in the test with MCF7 [3] is 33.24%; with MCF7 [5], 0.02%; with MCF7 [7] it was 0.26%; in the test on MCF7 [9] it was 66.47%. The outcome in the test on T47D [4] and in the test with MCF7 [8] was Active. Moreover, the inhibition entry in the test filed under Ovis aries was “Dose-dependent effect”. For the same molecule, the “Ratio IC50” value in the test with MRC5 [10], in the test on MRC5 [11] and with MCF7 [13] was more than 5 throughout. Also, the 50% inhibitory concentration (IC50) in the test with MCF7 [1] was 19.7 µg/mL (≈ 52.7 µM); in the test with MRC5 [6], more than 100 µg/mL; with T47D [2], 16.3 µg/mL (≈ 43.6 µM); with MDA-MB-231 it was 11.8 µg/mL (≈ 31.6 µM). Also, in test [12], the pIC50 is reported as 4.14.

Consider `COc1cc(-n2c(-c3ccc(Cl)cc3)csc2=S)cc(OC)c1OC`, for which the IC50 in the test on MCF7 [1], in the test with T47D [2] and in the test with MDA-MB-231 was more than 100 µg/mL each time.

Turning to `COc1cc(-n2c(-c3ccccc3)csc2=S)cc(OC)c1OC`, the half-inhibitory concentration (IC50) in the test with MCF7 [1] was more than 100 µg/mL; with T47D [2], 31.6 µg/mL (≈ 87.9 µM); in the test with MDA-MB-231, 52 µg/mL (≈ 145 µM).

With `COc1cc(-n2c(-c3ccc(O)cc3)csc2=S)cc(OC)c1OC`, the IC50 worked out at 35.1 µg/mL (≈ 93.5 µM) in the test on MCF7 [1], 26.4 µg/mL (≈ 70.3 µM) in the test with T47D [2] and 22.9 µg/mL (≈ 61 µM) with MDA-MB-231.

Turning to `COc1ccc(-c2csc(=S)n2-c2cc(OC)c(OC)c(OC)c2)cc1`, the IC50 is more than 100 µg/mL with MCF7 [1], more than 100 µg/mL with T47D [2] and 53.8 µg/mL (≈ 138 µM) in the test on MDA-MB-231.
